Reference: ChEMBL document CHEMBL4261499, “Chiral disubstituted piperidinyl ureas: a class of dual diacylglycerol lipase-α and ABHD6 inhibitors” (Medchemcomm, 2017)

Experiments:
[1] = biological target: T1, Monoacylglycerol lipase ABHD6 (Homo sapiens, UniProt Q9BV23); test: Inhibition of recombinant human ABHD6 expressed in HEK293 cells by AmplifuTM red dye based fluorescence assay; assay type: cell-based
T1 sequence (Q9BV23 whole entry): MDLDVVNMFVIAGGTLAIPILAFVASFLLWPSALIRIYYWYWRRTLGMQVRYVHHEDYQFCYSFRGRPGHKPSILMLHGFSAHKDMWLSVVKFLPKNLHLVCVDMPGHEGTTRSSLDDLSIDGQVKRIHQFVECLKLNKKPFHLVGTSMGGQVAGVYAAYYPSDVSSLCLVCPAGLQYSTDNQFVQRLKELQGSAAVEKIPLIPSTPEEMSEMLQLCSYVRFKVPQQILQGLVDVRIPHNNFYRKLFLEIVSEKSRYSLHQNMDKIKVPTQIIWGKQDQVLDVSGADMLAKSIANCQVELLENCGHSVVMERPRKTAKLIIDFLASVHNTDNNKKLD
How it was run: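 Membranes from transiently transfected HEK293T cells expressing human ABHD6, 40 μg mL-1 final protein. Real-time coupled fluorescence assay with natural substrate 2-AG (25 μM). Glycerol released is detected via glycerol kinase, glycerol-3-phosphate oxidase and HRP (0.2 U mL-1 each), 0.125 mM ATP and 10 μM Amplifu Red. Assay contains 5% DMSO and 0.5% acetonitrile. pIC50 ± SEM.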

[2] = biological target: T2, Monoacylglycerol lipase ABHD6 (Mus musculus) (UniProt Q8R2Y0); test: Inhibition of MB064 labelling of ABHD6 in mouse brain homogenates at 10 uM pretreated for 30 mins followed by MB064 addition and measured after 20 mins by activity based protein profiling assay relative to control; assay type: tissue-based
T2 sequence (whole entry): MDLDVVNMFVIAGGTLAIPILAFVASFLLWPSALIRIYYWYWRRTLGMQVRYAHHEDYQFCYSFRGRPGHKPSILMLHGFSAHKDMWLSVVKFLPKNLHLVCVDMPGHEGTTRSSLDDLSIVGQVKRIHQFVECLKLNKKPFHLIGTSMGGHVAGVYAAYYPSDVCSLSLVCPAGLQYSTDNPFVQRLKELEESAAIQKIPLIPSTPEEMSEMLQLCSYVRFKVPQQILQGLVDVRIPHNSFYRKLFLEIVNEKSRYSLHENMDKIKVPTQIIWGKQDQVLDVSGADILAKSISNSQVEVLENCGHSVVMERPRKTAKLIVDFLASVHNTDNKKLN
How it was run: (§1)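 Mouse brain membrane proteome preincubated 30 min with inhibitor (10 μM), then labelled with MB064 probe (0.25 μM, 20 min). Readout by gel-based competitive ABPP. Band intensities corrected for protein loading per lane from Coomassie staining. Means ± SEM, n = 3.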

[3] = biological target: T3, Diacylglycerol lipase-alpha (Mus musculus) (UniProt Q6WQJ1); test: Inhibition of MB064 labelling of DAGLalpha in mouse brain homogenates at 10 uM pretreated for 30 mins followed by MB064 addition and measured after 20 mins by activity based protein profiling assay relative to control; assay type: tissue-based; how it was run: as §1
T3 sequence (whole entry): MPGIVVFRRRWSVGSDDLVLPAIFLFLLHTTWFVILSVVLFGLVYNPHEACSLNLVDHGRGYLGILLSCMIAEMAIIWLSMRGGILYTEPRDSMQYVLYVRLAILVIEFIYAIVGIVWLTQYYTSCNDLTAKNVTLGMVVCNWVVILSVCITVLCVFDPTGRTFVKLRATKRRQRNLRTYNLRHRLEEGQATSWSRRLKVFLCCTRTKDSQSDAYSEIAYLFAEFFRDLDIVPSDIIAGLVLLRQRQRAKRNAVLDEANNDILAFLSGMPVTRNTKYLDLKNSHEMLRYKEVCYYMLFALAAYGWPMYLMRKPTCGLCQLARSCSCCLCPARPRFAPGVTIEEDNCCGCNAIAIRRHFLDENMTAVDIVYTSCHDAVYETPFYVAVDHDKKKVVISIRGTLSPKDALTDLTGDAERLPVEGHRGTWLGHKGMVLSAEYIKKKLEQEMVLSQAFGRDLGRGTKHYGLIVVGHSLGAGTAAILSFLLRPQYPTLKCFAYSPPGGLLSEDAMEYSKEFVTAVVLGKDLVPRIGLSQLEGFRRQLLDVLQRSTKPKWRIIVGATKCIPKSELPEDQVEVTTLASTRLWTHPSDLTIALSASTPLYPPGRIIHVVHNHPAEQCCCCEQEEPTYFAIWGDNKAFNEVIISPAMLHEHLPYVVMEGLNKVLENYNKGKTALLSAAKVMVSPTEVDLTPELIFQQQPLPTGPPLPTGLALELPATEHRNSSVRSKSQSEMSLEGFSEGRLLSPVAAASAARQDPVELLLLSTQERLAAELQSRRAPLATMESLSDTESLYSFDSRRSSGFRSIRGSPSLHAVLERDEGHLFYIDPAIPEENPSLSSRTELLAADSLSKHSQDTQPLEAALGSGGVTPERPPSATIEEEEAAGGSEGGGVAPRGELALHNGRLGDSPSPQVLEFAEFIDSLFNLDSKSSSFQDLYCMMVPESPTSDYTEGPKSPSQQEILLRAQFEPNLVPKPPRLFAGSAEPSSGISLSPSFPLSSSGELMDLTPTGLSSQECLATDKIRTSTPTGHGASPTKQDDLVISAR

Row | IC50 [1] [nM] | inhibition [2] [%] | inhibition [3] [%] | SMILES
1 | 12.6 | 96 | 94 | O=C(N1CCC=C[C@@H]1COCc1ccccc1)n1cc(-c2ccc(-c3ccccc3)cc2)nn1
2 | 31.6 | 93 | 95 | O=C(N1CCC=C[C@@H]1COCc1ccccc1)n1cc(-c2ccc([N+](=O)[O-])cc2)nn1
3 | 6.31 | 86 | 93 | O=C(N1CCC=C[C@@H]1COCc1ccccc1)n1cc(-c2ccc(Oc3ccccc3)cc2)nn1
4 | 10 | 95 | 85 | O=C(N1C[C@@H](O)C=C[C@@H]1COCc1ccccc1)n1cc(-c2ccc(-c3ccccc3)cc2)nn1
5 | 158 | 89 | 89 | O=C(N1CCC=C[C@@H]1COCc1ccccc1)n1cc(-c2ccccc2)nn1
6 | 3.16 | 96 | 96 | O=C(N1CCCC[C@@H]1COCc1ccccc1)n1cc(-c2ccc(-c3ccccc3)cc2)nn1
7 | 15.8 | 94 | 93 | O=C(N1CCC=C[C@@H]1COCc1ccccc1)n1cc(-c2ccc(Br)cc2)nn1
